The values that follow come from ChEMBL document CHEMBL3046199, “Synthesis and antiviral activities of pyrazole derivatives containing an oxime moiety” (J Agric Food Chem, 2008).

In test [1] the test system is Tobacco mosaic virus. The test is described as follows: In vivo antiviral activity against Tobacco mosaic virus (TMV) infected left side of tobacco leaves assessed as inactivation effect at 500 ug/ml co-incubated with virus for 30 min before inoculation onto leaves measured at 3-4 days after viral challenge. It is filed as functional.
In test [2] the test system is Tobacco mosaic virus. The test is described as follows: In vivo antiviral activity against Tobacco mosaic virus (TMV) infected left side of tobacco leaves assessed as protective effect at 500 ug/ml treated 12 hr before viral inoculation measured at 3-4 days after viral challenge. It is filed as functional. Summed up:
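TMV purified from inoculated N. tabacum upper leaves (ground in phosphate buffer, filtered, centrifuged at 10000g, twice PEG-treated, all at 4 °C), concentration from A260. Compound solution smeared on left half of same-age N. tabacum leaves, solvent on right half as control. Leaves inoculated 12 h later by brush with 6 × 10^-3 mg/mL TMV over silicon carbide. Local lesions counted 3-4 days post-inoculation, three repetitions. Inhibition % = (control lesions − treated lesions)/control lesions × 100.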

Test [3] relates to Tobacco mosaic virus. The test is described as follows: In vivo antiviral activity against Tobacco mosaic virus (TMV) infected left side of tobacco leaves assessed as curative effect at 500 ug/ml treated after viral inoculation measured at 3-4 days after viral challenge. It is filed as functional.
Test [4] relates to Tobacco mosaic virus. The test is described as follows: In vivo antiviral activity against Tobacco mosaic virus (TMV) infected left side of tobacco leaves assessed as inactivation effect co-incubated with virus for 30 min before inoculation onto leaves measured at 3-4 days after viral challenge. The format is functional, organism-based.
The subject of test [5] is Tobacco mosaic virus. The test is described as follows: In vivo antiviral activity against Tobacco mosaic virus (TMV) infected left side of tobacco leaves assessed as inactivation effect at 62.5 ug/ml co-incubated with virus for 30 min before inoculation onto leaves measured at 3-4 days after viral challenge. The format is functional.
In test [6] the test system is Tobacco mosaic virus. The test is described as follows: In vivo antiviral activity against Tobacco mosaic virus (TMV) infected left side of tobacco leaves assessed as inactivation effect at […] ug/ml co-incubated with virus for 30 min before inoculation onto leaves measured at 3-4 days after viral challenge. It is filed as functional.
The subject of test [7] is Tobacco mosaic virus. The test is described as follows: In vivo antiviral activity against Tobacco mosaic virus (TMV) infected left side of tobacco leaves assessed as inactivation effect at 125 ug/ml co-incubated with virus for 30 min before inoculation onto leaves measured at 3-4 days after viral challenge. The format is functional.
In test [8] the test system is Tobacco mosaic virus. The test is described as follows: In vivo antiviral activity against Tobacco mosaic virus (TMV) infected left side of tobacco leaves assessed as inactivation effect at 250 ug/ml co-incubated with virus for 30 min before inoculation onto leaves measured at 3-4 days after viral challenge. It is filed as functional.

Turning to `COc1ccc(S(=O)(=O)c2c(/C=N/OCc3ccc(Cl)nc3)c(C)nn2-c2ccccc2)cc1`, the Activity in the test with Tobacco mosaic virus [1] is 30.1%; in the test with Tobacco mosaic virus [2] it was 29.8%; in the test with Tobacco mosaic virus [3], 15.6%.

As to `Cc1nn(-c2ccccc2)c(S(=O)(=O)c2ccc(F)cc2)c1/C=N/OCc1ccc(Cl)nc1`, the figures for the Activity in the test on Tobacco mosaic virus [1], in the test with Tobacco mosaic virus [2] and in the test on Tobacco mosaic virus [3] were 20.6%, 40.2% and 21.7%, respectively.

Turning to `CNCC(=O)N[C@@H](CO)C(=O)N[C@H]1[C@H](O)[C@@H](O)[C@H](n2ccc(N)nc2=O)O[C@@H]1C(N)=O` [NINGNANMYCIN], the EC50 (commonly the concentration that produces a half-maximal response) with Tobacco mosaic virus [4] amounted to 52.7 µg/mL. Besides, the Activity is given as 59.9% in the test on Tobacco mosaic virus [5]; 44% in the test on Tobacco mosaic virus [6]; 72% with Tobacco mosaic virus [7]; 81.1% in the test with Tobacco mosaic virus [8]; 98% with Tobacco mosaic virus [1]; 57% in the test on Tobacco mosaic virus [2]. Besides, the Activity in the test with Tobacco mosaic virus [3] amounted to 54.8%.

Consider `Cc1ccc(Sc2c(/C=N/OCc3c(C)nn(-c4ccc(C)cc4)c3Cl)c(C)nn2-c2ccc(Cl)cc2)cc1`, for which the results for the Activity with Tobacco mosaic virus [1], with Tobacco mosaic virus [2] and in the test with Tobacco mosaic virus [3] were 36.7%, 21% and 18.9%, respectively.

In the case of `Cc1ccc(-n2nc(C)c(/C=N/OCc3c(C)nn(-c4ccc(Cl)cc4)c3Cl)c2Sc2ccc(F)cc2)cc1`, the Activity was 43% with Tobacco mosaic virus [1], 19% in the test with Tobacco mosaic virus [2] and 31.9% in the test on Tobacco mosaic virus [3].

With `Cc1ccc(S(=O)(=O)c2c(/C=N/OCc3ccc(Cl)nc3)c(C)nn2-c2ccc(Cl)cc2)cc1`, the Activity in the test on Tobacco mosaic virus [1] was found to be 33.3%; in the test with Tobacco mosaic virus [2], 31.3%; in the test on Tobacco mosaic virus [3], 9.2%.

With `Cc1ccc(S(=O)(=O)c2c(/C=N/OCc3ccc(Cl)nc3)c(C)nn2-c2ccccc2)cc1`, the Activity in the test on Tobacco mosaic virus [1] is reported as 45%; in the test with Tobacco mosaic virus [2], 28%; in the test with Tobacco mosaic virus [3] it was 9%.

`Cc1ccc(-n2nc(C)c(/C=N/OCc3ccc(Cl)nc3)c2Sc2ccc(F)cc2)cc1`: the results for the Activity in the test with Tobacco mosaic virus [1], in the test with Tobacco mosaic virus [2] and in the test on Tobacco mosaic virus [3] were 56.6%, 31% and 22%, respectively.

Take `Cc1ccc(Sc2c(/C=N/OCc3ccc(Cl)nc3)c(C)nn2-c2ccc(Cl)cc2)cc1`: the Activity in the test on Tobacco mosaic virus [1] came to 61.2%; with Tobacco mosaic virus [2] it was 37.7%; in the test on Tobacco mosaic virus [3], 26%.

On to `Cc1ccc(-n2nc(C)c(/C=N/OCc3ccc(Cl)nc3)c2S(=O)(=O)c2ccc(F)cc2)cc1`, for which the Activity with Tobacco mosaic virus [1] amounted to 11%; in the test with Tobacco mosaic virus [2] it was 28.2%; in the test on Tobacco mosaic virus [3], 22%.

Regarding `Cc1nn(-c2cccc(Cl)c2)c(Sc2ccc(F)cc2)c1/C=N/OCc1ccc(Cl)nc1`, the Activity in the test with Tobacco mosaic virus [1] is given as 61.7%; in the test on Tobacco mosaic virus [2] it was 28.6%; with Tobacco mosaic virus [3], 34.3%.

As for `COc1ccc(S(=O)(=O)c2c(/C=N/OCc3ccc(Cl)nc3)c(C)nn2-c2ccc(Cl)cc2)cc1`, the Activity in the test with Tobacco mosaic virus [1] came to 30.9%; with Tobacco mosaic virus [2], 16.4%; with Tobacco mosaic virus [3] it was 3.6%.

For `Cc1ccc(Sc2c(/C=N/OCc3ccc(Cl)nc3)c(C)nn2-c2ccc(C)cc2)cc1`, the Activity in the test on Tobacco mosaic virus [1] is given as 61%; in the test on Tobacco mosaic virus [2] it was 15.7%; with Tobacco mosaic virus [3], 32.1%.

Consider `COc1ccc(Sc2c(/C=N/OCc3ccc(Cl)nc3)c(C)nn2-c2ccccc2)cc1`, for which the EC50 in the test with Tobacco mosaic virus [4] came out at 115 µg/mL. Besides, the Activity in the test on Tobacco mosaic virus [5] is recorded as 41%; in the test on Tobacco mosaic virus [6], 32%; with Tobacco mosaic virus [7] it was 48.9%; in the test on Tobacco mosaic virus [8] it was 65%; in the test with Tobacco mosaic virus [1], 71.2%; in the test on Tobacco mosaic virus [2] it was 16.4%. Further, the Activity with Tobacco mosaic virus [3] worked out at 26.6%.

Turning to `Cc1ccc(Sc2c(/C=N/OCc3ccc(Cl)nc3)c(C)nn2-c2ccccc2)cc1`, in the test on Tobacco mosaic virus [4], the concentration for a half-maximal effect (EC50) stood at 58.7 µg/mL. The Activity was found to be 55.1% in the test on Tobacco mosaic virus [5]; 40.1% in the test on Tobacco mosaic virus [6]; 69.2% in the test on Tobacco mosaic virus [7]; 76% in the test with Tobacco mosaic virus [8]; 90.4% in the test with Tobacco mosaic virus [1]; 31.3% with Tobacco mosaic virus [2]. The Activity with Tobacco mosaic virus [3] stood at 47%.

For the molecule `Cc1nn(-c2ccc(Cl)cc2)c(S(=O)(=O)c2ccc(F)cc2)c1/C=N/OCc1ccc(Cl)nc1`, the Activity is recorded as 44.1% in the test on Tobacco mosaic virus [1], 42.2% in the test on Tobacco mosaic virus [2] and 7.7% in the test on Tobacco mosaic virus [3].

Consider `Cc1ccc(Sc2c(/C=N/OCc3c(C)nn(-c4ccc(C)cc4)c3Cl)c(C)nn2-c2ccc(C)cc2)cc1`, for which the Activity in the test on Tobacco mosaic virus [1] is given as 51.2%; with Tobacco mosaic virus [2] it was 44.8%; with Tobacco mosaic virus [3], 38.9%.

Turning to `Cc1nn(-c2ccccc2)c(Sc2ccc(F)cc2)c1/C=N/OCc1c(C)nn(-c2ccc(Cl)cc2)c1Cl`, the Activity in the test with Tobacco mosaic virus [1] amounted to 55.9%; with Tobacco mosaic virus [2] it was 32%; in the test with Tobacco mosaic virus [3] it was 35.6%.

In the case of `Cc1nn(-c2ccccc2)c(Sc2ccc(F)cc2)c1/C=N/OCc1ccc(Cl)nc1`, the Activity is 65.9% in the test with Tobacco mosaic virus [1], 18.9% with Tobacco mosaic virus [2] and 24% in the test with Tobacco mosaic virus [3].

Take `Cc1ccc(-n2nc(C)c(CO/N=C/c3c(C)nn(-c4ccc(C)cc4)c3Sc3ccc(F)cc3)c2Cl)cc1`: the Activity with Tobacco mosaic virus [1] came out at 50.9%; in the test with Tobacco mosaic virus [2] it was 41%; in the test on Tobacco mosaic virus [3], 22%.

`Cc1nn(-c2ccc(Cl)cc2)c(Sc2ccc(F)cc2)c1/C=N/OCc1ccc(Cl)nc1`: the EC50 with Tobacco mosaic virus [4] turned out to be 65.3 µg/mL. Also, the Activity came to 51.2% in the test on Tobacco mosaic virus [5]; 40.6% with Tobacco mosaic virus [6]; 53% in the test on Tobacco mosaic virus [7]; 65.7% with Tobacco mosaic virus [8]; 80.6% with Tobacco mosaic virus [1]; 43.5% in the test with Tobacco mosaic virus [2]. In the test on Tobacco mosaic virus [3], the Activity came out at 37.3%.

With `Cc1nn(-c2cccc(Cl)c2)c(S(=O)(=O)c2ccc(F)cc2)c1/C=N/OCc1ccc(Cl)nc1`, the Activity with Tobacco mosaic virus [1] was 30%; with Tobacco mosaic virus [2] it was 12.9%; in the test on Tobacco mosaic virus [3], 11%.

Consider `COc1ccc(Sc2c(/C=N/OCc3ccc(Cl)nc3)c(C)nn2-c2ccc(Cl)cc2)cc1`, for which the Activity was determined as 34.5% in the test with Tobacco mosaic virus [1], 22% in the test on Tobacco mosaic virus [2] and 12.9% in the test on Tobacco mosaic virus [3].
